Reference: PubChem BioAssay
Calls of active or inactive are those of the source.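 Rule for the calls: active = growth inhibition above 25% in both replicates, a cutoff set 3 SD above the mean; inconclusive = above 25% in only one replicate; inactive = the rest.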

experiment: OD615 S. cerevisiae growth inhibition, permissive medium, pilot counter-assay, permissive growth control for S. cerevisiae lifespan shortening project (AID 705); settings: OD615, 24 h, at 10 µM, hits give high values
Method in brief: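 System: S. cerevisiae with engineered DeaD lifespan system. Medium: SC raffinose/galactose permissive medium. Doses: single compound dose of 10 µM, 0.25% DMSO final. Schedule: 24 h exposure, 30 °C. Measured by: OD615 turbidity read. Read-out: growth inhibition.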

| SMILES | growth inhibition |
| --- | --- |
| CCOC(=O)c1cc(NC(=O)SCC(=O)O)c(C)nc1C | 0.31% (inactive) |
| Clc1c(CSc2nc3ccccc3o2)nc2sccn12 | -13.5% (inactive) |
| O=C(CCn1[nH]c(=O)c2ccccc2c1=O)NCCO | -16.2% (inactive) |
| CC12CCC(C(=O)N3CCN(C(=O)C45CCC(C)(C(=O)O4)C5(C)C)CC3)(OC1=O)C2(C)C | -17% (inactive) |
| COc1cccc(C2C(C(=O)c3cccs3)=C(O)C(=O)N2CCCn2ccnc2)c1OC (stereo not given) | -6.37% (inactive) |
| Cc1ccc(S(=O)(=O)N(CC(=O)N2CCC(C(N)=O)CC2)Cc2ccc(F)cc2)cc1 | -1.11% (inactive) |
| COc1ccc(N2CCN(C(=O)CSc3ccccc3)CC2)cc1 | 3.53% (inactive) |
| COc1ccccc1N1CCN(C(=O)C2CCN(S(=O)(=O)c3ccc(F)cc3)CC2)CC1 | -13.6% (inactive) |
| COCCN1C=C(C(=O)OC)C(c2cc3c(cc2Br)OCO3)C(C(=O)OC)=C1 | -12.8% (inactive) |
| CC1=C(C(N)=O)C(c2ccccn2)n2nc(SCc3ccccc3)nc2N1 (stereo not given) | -2.97% (inactive) |
| O=C(/C=C/N1CCOCC1)c1ccc(-c2ccccc2)cc1 | 99.4% (active) |
| CCOc1ccc(NS(=O)(=O)c2cc(Cl)ccc2OC)cc1 | -10.7% (inactive) |
| COc1ccc(NC(=O)CC2CCCCC2)cc1OC | -9.11% (inactive) |
| Cc1oc(-c2cccc(Cl)c2)nc1CN1CCC(C(=O)N2CCN(c3ccccc3F)CC2)CC1 | 0.125% (inactive) |
| O=C(Nc1ccc2c(c1)OCCO2)C1CCN(C(=O)c2ccc(F)cc2)CC1 | -9.55% (inactive) |
| CCOC(=O)Nc1c(O)ccc2oc(C)c(-c3ccccc3)c12 | -15.4% (inactive) |
| O=C(CCNS(=O)(=O)c1cccs1)Nc1ccccc1F | -26.3% (inactive) |
| CCOC(=O)N1CCN(C(=O)CN(C2CCCCC2)S(=O)(=O)c2ccc(F)cc2)CC1 | -7.17% (inactive) |
| O=C(COc1ccc(F)cc1)Nc1ccc(-n2cnnn2)cc1 | 2.42% (inactive) |
| O=C(Cn1c(=O)sc2ccccc21)NCCOc1ccccc1F | 7.09% (inactive) |

| SMILES | growth inhibition |
| --- | --- |
| O=C(c1ccco1)c1nnn(Cc2ccccc2)c1-c1ccccc1 | -6.81% (inactive) |
| O=C(Nc1ncc(Cc2ccccc2)s1)C1CCCO1 (stereo not given) | -14.2% (inactive) |
| CC1=C(C(=O)OC2CCCCCC2)C(c2ccc(C)o2)C2=C(CCCC2=O)N1 (stereo not given) | -11.2% (inactive) |
| CC12CN3CCN(CC(C3)C1(O)CN1CCCCC1)C2 (stereo not given) | -9.73% (inactive) |
| CCn1c(C(C#N)/C(=N\S(=O)(=O)c2cccs2)c2ccccc2)nc2ccccc21 (stereo not given) | -26.8% (inactive) |
| CCOC(=O)N1CCN(C(=O)c2cnn(-c3ccccc3)c2NC(=O)c2ccccc2F)CC1 | 0.625% (inactive) |
| O=C(CCC(=O)OCC(=O)c1ccccc1)NC1CCCCC1 | -6.58% (inactive) |
| O=C(Nc1nc2c(s1)CCCC2)C1COc2ccccc2O1 (stereo not given) | -5.28% (inactive) |
| CCN(CC)S(=O)(=O)c1ccc2c(c1)nc(SCn1nnc3ccccc3c1=O)n2CC | -1.67% (inactive) |
| Cc1ccc(N2C(=O)c3oc4ccccc4c(=O)c3C2c2cccc(O)c2)nc1 (stereo not given) | -6.7% (inactive) |
| COc1cc(C(=O)NCCc2ccc3c(c2)OCCO3)ccc1OCC(=O)N1CCOCC1 | -14.7% (inactive) |
| O=C(CN1CCN(Cc2ccccc2)CC1)NCC1COc2ccccc2O1 (stereo not given) | -1.31% (inactive) |
| Cc1nonc1NC(=O)c1ccccc1Br | -16.1% (inactive) |
| Cc1cc(NC(=O)CSc2nc3c(c(-c4cccnc4)c2C#N)CCC3)no1 | 2.25% (inactive) |
| Cc1onc(-c2ccccc2)c1C(=O)NCc1cccnc1 | -14% (inactive) |
| OC(CNCCc1ccccc1)c1ccccc1 (stereo not given) | -6.34% (inactive) |
| Cc1ccc(C)n1-c1ccc(N2CCOCC2)cc1 | -10.4% (inactive) |
| C#CCOC(=O)C1C2C=CC(C2)C1C(=O)O (stereo not given) | 2.87% (inactive) |
| Cc1ccc(C(=O)Nc2c(C(=O)N3CCOCC3)cnn2-c2ccccc2)cc1 | -7.86% (inactive) |
| Clc1cccc(-c2nnc(-c3ccccc3)o2)c1 | 8.84% (inactive) |
